Laboratory results reported in ChEMBL document CHEMBL1158099, “A chemical study of cyclic depsipeptides produced by a sponge-derived fungus” (J Nat Prod, 2006).
In brackets after ≈: the same amount, converted by molar mass. Starred links: 1 amine or outer side, 2 acyl side, 3 side chain; linkers in the order of their positions; H or OH if unused. Non-standard residues stand in square brackets, D forms with d. Residues, ends and D or L forms follow the SMILES beside them. X1 = CC(C)(O)[C@H](O[*:1])C(=O)[*:2]; dNMeF = CN[C@H](Cc1ccccc1)C(=O)O; Hica(2S) = CC(C)C[C@H](O)C(=O)O; Hiv = CC(C)[C@H](O)C(=O)O; NMeA = CN[C@@H](C)C(=O)O

How the values were obtained:
[1] = Cytotoxicity against mouse CFU-GM cells by disk diffusion soft agar colony formation assay; format: cell-based
Summary of the method: (§1)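 Cell-based soft agar disk diffusion assay, applied to extracts, partition fractions and pure compounds. Read-out is the inhibition zone in zone units. The panel covers solid tumour cells (Colon 38, Colon H116, Lung H125), leukaemia cells (L1210, CEM) and normal CFU-GM. A sample counts as solid-tumour selective when the solid tumour zone exceeds the leukaemia or normal cell zone by more than 250 units.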

CCRF-CEM = assay: Cytotoxicity against human CEM cells by disk diffusion soft agar colony formation assay; format: cell-based; summary of the method: as §1
MC-38 = assay: Cytotoxicity against mouse C38 cells by disk diffusion soft agar colony formation assay; format: functional; summary of the method: as §1
[2] = Cytotoxicity against human H116 cells by disk diffusion soft agar colony formation assay; format: functional; summary of the method: as §1
[3] = Cytotoxicity against human H125 cells by disk diffusion soft agar colony formation assay; format: functional; summary of the method: as §1
L1210 = assay: Cytotoxicity against mouse L1210 cells by disk diffusion soft agar colony formation assay; format: functional; summary of the method: as §1
[4] = Cytotoxicity against human CFU-GM cells by disk diffusion soft agar colony formation assay; format: cell-based; summary of the method: as §1
Enterococcus durans = assay: Antibacterial activity against Enterococcus durans; format: functional
[5] = system: Staphylococcus epidermidis; assay: Antibacterial activity against Staphylococcus epidermidis; format: functional

MIC (Enterococcus durans) | MIC [5] | Compound | Activity [1] | Activity (CCRF-CEM) | Activity (MC-38) | Activity [2] | Activity [3] | Activity (L1210) | Activity [4]
– | – | C[C@H]1CCC/C=C/[C@@H]2C[C@H](O)C[C@H]2[C@H](O)/C=C/C(=O)O1 [BREFELDIN A] | Not Active | 0 Zone units | 150 Zone units | 900 Zone units | 600 Zone units | 0 Zone units | 1000 Zone units
100 µg/mL (≈ 162 µM) | 100 µg/mL (≈ 162 µM) | CC(C)C[C@@H]1OC(=O)[C@H](C)NC(=O)[C@H](C(C)(C)O)OC(=O)[C@H](C)N(C)C(=O)[C@@H](C)NC(=O)[C@@H](Cc2ccccc2)N(C)C1=O [GUANGOMIDE A] (cyclo(A[Hica(2S)][dNMeF][dA][NMeA][X1])) | Not Active | – | 0 Zone units | 50 Zone units | 0 Zone units | 0 Zone units | Not Active
100 µg/mL (≈ 166 µM) | 100 µg/mL (≈ 166 µM) | CC(C)C[C@@H]1OC(=O)[C@H](C)NC(=O)[C@H](C(C)C)OC(=O)[C@H](C)N(C)C(=O)[C@@H](C)NC(=O)[C@@H](Cc2ccccc2)N(C)C1=O [GUANGOMIDE B] (cyclo(A[Hica(2S)][dNMeF][dA][NMeA][Hiv])) | – | – | – | – | – | – | –
